Experimental data reported in ChEMBL document CHEMBL3817744, “5'-Substituted Amiloride Derivatives as Allosteric Modulators Binding in the Sodium Ion Pocket of the Adenosine A2A Receptor” (J Med Chem, 2016).

Assays:
[1] = tested on: Adenosine A2 receptor (Homo sapiens), P29275+P29274 [W246A]; assay: Displacement of [3H]ZM-241,385 from human N-terminal FLAG-tagged adenosine A2A receptor W246A 6.48 mutant expressed in HEK293 cell membrane assessed as radioligand binding at 10 uM by microbeta scintillation counting method relative to control; format: cell membranes
Outline: (§1)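 Membranes from HEK293 cells stably expressing hA2AAR-WT (15 µg protein) or transiently expressing W246A mutant (4 µg; harvested 48 h post-transfection), ADA-treated. Incubated 2 h at 25 °C in 50 mM Tris-HCl pH 7.4 with 2.5 nM [3H]ZM-241,385 ± 10 µM test compound; filtration, scintillation counting. 100% = no compound; 0% = nonspecific (100 µM NECA for WT, 10 µM ZM-241,385 for mutant). Means of ≥3 independent assays in duplicate.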

Adenosine receptor A2a [2] = target: T1, Adenosine receptor A2a (Homo sapiens, UniProt P29274); assay: Displacement of [3H]ZM-241,385 from human N-terminal FLAG-tagged adenosine A2A receptor expressed in HEK293 cell membrane assessed as radioligand binding at 10 uM by microbeta scintillation counting method relative to control; format: cell membranes; outline: as §1
T1 sequence (P29274 whole entry): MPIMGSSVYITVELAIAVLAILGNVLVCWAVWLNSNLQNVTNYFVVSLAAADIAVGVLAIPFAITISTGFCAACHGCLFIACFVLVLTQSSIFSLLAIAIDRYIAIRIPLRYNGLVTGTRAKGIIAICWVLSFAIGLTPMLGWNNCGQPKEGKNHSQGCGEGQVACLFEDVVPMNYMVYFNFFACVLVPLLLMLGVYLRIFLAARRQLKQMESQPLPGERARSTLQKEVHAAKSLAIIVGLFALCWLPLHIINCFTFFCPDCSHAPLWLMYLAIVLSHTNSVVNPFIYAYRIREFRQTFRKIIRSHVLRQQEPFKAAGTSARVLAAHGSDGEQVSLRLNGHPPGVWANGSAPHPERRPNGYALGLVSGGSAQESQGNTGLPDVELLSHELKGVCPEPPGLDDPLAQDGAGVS

Adenosine receptor A2a [3] = target: T1, Adenosine receptor A2a; assay: Displacement of [3H]ZM-241,385 from human N-terminal FLAG-tagged adenosine A2A receptor expressed in HEK293 cell membrane assessed as decrease in radioligand residence time at 100 uM by microbeta scintillation counting method relative to control; format: cell membranes
Outline: (§2)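 Dissociation assay on HEK293 membranes (WT stable, 15 µg; W246A transient, 4 µg). Preequilibration with 2.5 nM [3H]ZM-241,385 for 1 h at 4 °C. Dissociation started with 100 µM NECA ± 100 µM compound (WT, times over 180 min) or 10 µM ZM-241,385 ± 10 µM compound (mutant, over 30 min). Filtration, scintillation counting. One-phase dissociation fit gave residence time versus control. ≥3 assays in duplicate.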

Adenosine receptor A2a [4] = target: T1, Adenosine receptor A2a; assay: Displacement of [3H]ZM-241,385 from human N-terminal FLAG-tagged adenosine A2A receptor expressed in HEK293 cell membrane by microbeta scintillation counting method; format: cell membranes
Outline: (§3)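 Competition binding to ADA-treated HEK293 membranes, WT receptor stably expressed (15 µg protein) or W246A mutant transiently expressed (4 µg). 2.5 nM [3H]ZM-241,385 with increasing compound concentrations, 2 h at 25 °C in 50 mM Tris-HCl pH 7.4. Filtration and scintillation counting. IC50 from a one-site fit. Nonspecific binding: 100 µM NECA (WT) or 10 µM ZM-241,385 (mutant). ≥3 independent assays in duplicate. Fold change = WT IC50 / mutant IC50.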

[5] = tested on: Adenosine A2 receptor (Homo sapiens), P29275+P29274 [W246A]; assay: Displacement of [3H]ZM-241,385 from human N-terminal FLAG-tagged adenosine A2A receptor W246A 6.48 mutant expressed in HEK293 cell membrane assessed as decrease in radioligand residence time at 10 uM by microbeta scintillation counting method relative to control; format: cell membranes; outline: as §2
[6] = tested on: Adenosine A2 receptor (Homo sapiens), P29275+P29274 [W246A]; assay: Displacement of [3H]ZM-241,385 from human N-terminal FLAG-tagged adenosine A2A receptor W246A 6.48 mutant expressed in HEK293 cell membrane assessed as radioligand residence time at 10 uM by microbeta scintillation counting method; format: cell membranes; outline: as §2
Adenosine A2 receptor = Adenosine A2 receptor (Homo sapiens, UniProt P29275+P29274, W246A); assay: Displacement of [3H]ZM-241,385 from human N-terminal FLAG-tagged adenosine A2A receptor W246A 6.48 mutant expressed in HEK293 cell membrane by microbeta scintillation counting method; format: cell membranes; outline: as §3
HEK293 = assay: Ratio of IC50 for human N-terminal FLAG-tagged adenosine A2A receptor expressed in HEK293 cell membrane to IC50 for human N-terminal FLAG-tagged adenosine A2A receptor W246A 6.48 mutant expressed in HEK293 cell membrane; format: cell-based; outline: as §3
Adenosine receptor A2a [7] = target: T1, Adenosine receptor A2a; assay: Displacement of [3H]ZM-241,385 from human N-terminal FLAG-tagged adenosine A2A receptor expressed in HEK293 cell membrane assessed as radioligand residence time at 100 uM by microbeta scintillation counting method; format: cell membranes; outline: as §2

SMILES	Activity [1]	Activity (Adenosine receptor A2a [2])	also measured
CCN(CC)CCNc1nc(N)c(C(=O)NC(=N)N)nc1Cl	53%	85%	–
CCOc1ccc(CCNc2nc(N)c(C(=O)N=C(N)N)nc2Cl)cc1.O=C(O)C(F)(F)F	3.5%	27%	fold change (FC) (Adenosine receptor A2a [3]): 1.5; IC50 (Adenosine receptor A2a [4]): 3.4 µM; fold change (FC) [5]: 2.1; TIME [6]: 0.0217 h; IC50 (Adenosine A2 receptor): 0.05 µM; Ratio IC50 (HEK293): 76; TIME (Adenosine receptor A2a [7]): 0.667 h
Cc1ccc(S(=O)(=O)NCCNc2nc(N)c(C(=O)NC(=N)N)nc2Cl)cc1	32%	85%	–
NC(N)=NC(=O)c1nc(Cl)c(NCCc2ccc(Cl)c(Cl)c2)nc1N	11%	82%	–
NC(N)=NC(=O)c1nc(Cl)c(NCCc2ccc(OCc3ccccc3)cc2)nc1N	4%	75%	–
COc1ccc(CCNc2nc(N)c(C(=O)N=C(N)N)nc2Cl)cc1OC	1.8%	51%	–
NC(N)=NC(=O)c1nc(Cl)c(NCCc2ccc(Br)cc2)nc1N	4.8%	67%	–
Cc1ccc(CCNc2nc(N)c(C(=O)N=C(N)N)nc2Cl)cc1	2.1%	50%	–
NC(N)=NC(=O)c1nc(Cl)c(NCCc2ccc(O)cc2)nc1N	9.5%	72%	–
Cl.NC(N)=NC(=O)c1nc(Cl)c(NCCc2ccc3c(c2)OCO3)nc1N	1%	35%	IC50 (Adenosine receptor A2a [4]): 5.6 µM; fold change (FC) [5]: 2.3; TIME [6]: 0.02 h; IC50 (Adenosine A2 receptor): 0.07 µM; Ratio IC50 (HEK293): 80; TIME (Adenosine receptor A2a [7]): 1.02 h
COc1ccc(CCNc2nc(N)c(C(=O)N=C(N)N)nc2Cl)cc1.Cl	-0.4%	31%	fold change (FC) (Adenosine receptor A2a [3]): 1.5; IC50 (Adenosine receptor A2a [4]): 4.4 µM; fold change (FC) [5]: 1.3; TIME [6]: 0.0333 h; IC50 (Adenosine A2 receptor): 0.12 µM; Ratio IC50 (HEK293): 37; TIME (Adenosine receptor A2a [7]): 0.733 h
CCCCOc1ccc(CCNc2nc(N)c(C(=O)N=C(N)N)nc2Cl)cc1	3.4%	66%	–
N=C(N)NC(=O)c1nc(Cl)c(NCCc2nnn[nH]2)nc1N	101%	99%	–
N=C(N)NC(=O)c1nc(Cl)c(N)nc1N	11%	71%	–
NC(N)=NC(=O)c1nc(Cl)c(NCCCc2ccccc2)nc1N	9%	60%	–
COc1cccc(CCNc2nc(N)c(C(=O)N=C(N)N)nc2Cl)c1.Cl	5.4%	41%	fold change (FC) (Adenosine receptor A2a [3]): 1.5; IC50 (Adenosine receptor A2a [4]): 8.1 µM; fold change (FC) [5]: 3.4; TIME [6]: 0.0133 h; IC50 (Adenosine A2 receptor): 0.25 µM; Ratio IC50 (HEK293): 32; TIME (Adenosine receptor A2a [7]): 0.7 h
NC(N)=NC(=O)c1nc(Cl)c(NCCc2ccc(Cl)cc2)nc1N	32%	92%	–
CCOC(=O)CCNc1nc(N)c(C(=O)NC(=N)N)nc1Cl	48%	87%	–
N=C(N)NC(=O)c1nc(Cl)c(N2CCCCCC2)nc1N [N,N-HEXAMETHYLENEAMILORIDE]	1.8%	30%	fold change (FC) (Adenosine receptor A2a [3]): 2.2; IC50 (Adenosine receptor A2a [4]): 5.1 µM; fold change (FC) [5]: 1.9; TIME [6]: 0.0233 h; IC50 (Adenosine A2 receptor): 0.27 µM; Ratio IC50 (HEK293): 19; TIME (Adenosine receptor A2a [7]): 0.467 h
C=CCOc1ccc(CCNc2nc(N)c(C(=O)N=C(N)N)nc2Cl)cc1	2.2%	43%	–
NC(N)=NC(=O)c1nc(Cl)c(NC2Cc3ccccc3C2)nc1N	6.6%	68%	–
NC(N)=NC(=O)c1nc(Cl)c(NCCc2ccc([N+](=O)[O-])cc2)nc1N	5.8%	68%	–
NC(N)=NC(=O)c1nc(Cl)c(NCCc2ccc(OC(F)(F)F)cc2)nc1N	5.2%	63%	–

Second part, led by results:

Activity [1]	Activity (Adenosine receptor A2a [2])	SMILES	also measured
1.1%	54%	N=C(N)NC(=O)c1nc(Cl)c(NCCc2ccccc2)nc1N	–
35%	84%	N=C(N)NC(=O)c1nc(Cl)c(NCCSCc2ccccc2)nc1N	–
70%	96%	N=C(N)NC(=O)c1nc(Cl)c(NCCC(=O)O)nc1N	–
48%	96%	N=C(N)NC(=O)c1nc(Cl)c(NCc2ccc(F)cc2)nc1N	–
46%	71%	N=C(N)NC(=O)c1nc(Cl)c(NCc2cccnc2)nc1N	–
111%	88%	N=C(N)NC(=O)c1nc(Cl)c(NCC(=O)O)nc1N	–
17%	65%	N#CCCNc1nc(N)c(C(=O)NC(=N)N)nc1Cl	–
21%	77%	N=C(N)NC(=O)c1nc(Cl)c(NCc2ccccc2)nc1N	–
65%	90%	N=C(N)NC(=O)c1nc(Cl)c(NCCNCc2ccccc2)nc1N	–
18%	82%	N=C(N)NC(=O)c1nc(Cl)c(NCCS(=O)(=O)Cc2ccccc2)nc1N	–
73%	87%	N=C(N)NC(=O)c1nc(Cl)c(NCc2ccncc2)nc1N	–
